Results taken from publication PMC6314015 (Bioorganic & medicinal chemistry, 2018).
“Also recorded” adds a separate entry of the source. Blank lines part the entries; values can stand above or below the compound they belong to.

What was measured:
[1] = comparable solutions (500 μM); cited from earlier work
[2] = same concentration (500 μM); cited from earlier work
ARPE-19 cells [3] = test: Cytoprotection against paraquat-induced oxidative damage; format: cell-based, human; details: 10 mM paraquat, 48 h; for cytoprotection against paraquat damage: prochelators; for cytoprotection against paraquat-induced cell death: chelators, Figure S5
[4] = cited from earlier work
[5] = system: ARPE-19 retinal pigment epithelial cells; test: Inherent cytotoxicity, CellTiter-Blue viability; format: cell-based, human; details: 72 h incubation, up to 100 μM
Outline: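 Confluent ARPE-19 cells (DMEM/F12 1:1 with 10% FBS, 37 °C, 5% CO2) were washed three times with MEM. Cells were exposed to prochelators at 5–100 μM final in MEM with up to 1% DMSO for 72 h. Viability measured by CellTiter-Blue; triplicate runs, standard deviation.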

[6] = format: binding; details: for calcein fluorescence upon addition of chelator: 4 μM chelator (2 equivalents), 2 μM calcein-Fe^3+, PBS pH 7.4
Outline: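 Fe3+-calcein formed by equilibrating 4 μM ferric ammonium citrate with 4 μM calcein in PBS for 4 h. Compounds were freshly made at 100 μM in PBS pH 7.4; for activation, 100 μM prochelator was incubated with 5 mM H2O2 for 12 h. 2 μM Fe3+-calcein plus 4 μM compound or mixture, 2 h, 25 °C; fluorescence at 485/535 nm. Triplicate wells averaged; calcein-only wells = 100%.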

[7] = Solubility in aqueous buffers; format: physicochemical; details: aqueous buffer
[8] = 1H NMR characterization of hydrolytic stability in D2O; format: physicochemical
Outline: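 Prochelator stocks (10 mM in DMSO-d6) diluted to 500 μM in D2O with 5% DMSO-d6, or to 200 μM with 2% DMSO-d6 for one analog. Solutions equilibrated 1 h before 1H NMR. Intact prochelator and isoniazid fraction estimated by integrating the hydrazone-compound aromatic peak against the corresponding isoniazid peak.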

ARPE-19 cells [9] = test: Cytoprotection against H2O2-induced oxidative damage; format: cell-based, human
Outline: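 ARPE-19 cells were grown to confluence (DMEM/F12 1:1, 10% FBS, 37 °C, 5% CO2) and washed with MEM. Cells were pretreated 5 h with prochelators or chelators in MEM, then given 200 μM H2O2 (final) and incubated 19 h more. Viability read by CellTiter-Blue, as % of MEM-only control; H2O2-only as negative control; triplicate, SD.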

[10] = UV-Vis spectrophotometry of hydrolysis equilibrium in PBS pH 7.4; format: physicochemical; details: for hydrolysis equilibrium constant K: PBS pH 7.4, equilibrated mixtures at various concentrations; for fold improved hydrolytic stability compared to BSIH: from K values
Outline: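 DMSO stocks were diluted into PBS pH 7.4 (100 μM). Spectra were recorded in 1-cm quartz cuvettes every 1 min over 30 min; 100 μM isoniazid + 100 μM aldehyde fragment served as reference. For K, equilibrated solutions at several initial concentrations were read at 263 and 321 nm, and component concentrations were solved from fitted extinction coefficients. K = [INH][FBA]/[prochelator], averaged across concentrations.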

H9c2 cardiomyoblasts = details: after 72 h; cited from earlier work
[11] = cited from earlier work; remark: listed apart in the source
[12] = pH 7.4, total ligand 10 µM, iron 1 µM; cited from earlier work
[13] = prochelators, 5 h pre-incubation, 200 μM H2O2, viability after 19 h

SMILES: CC1(C)OB(c2ccccc2/C=N/NC(=O)c2ccncc2)OC1(C)C [BSIH, (E)-N’-(2-(4,4,5,5-tetramethyl-1,3,2-dioxaborolan-2-yl)benzylidene)isonicotinohydrazide]
intact prochelator at equilibrium [1]: 80%
SIH generated from peroxide activation [2]: 51%
cytoprotection against paraquat damage (ARPE-19 cells [3]): failed to protect cells from paraquat damage; also recorded: lack of cytoprotection
stability in plasma ([4]; 10 h incubation in plasma): little degradation
cytotoxicity [5]: non-toxic

SMILES: Oc1ccccc1/C=N/NC(=S)Nc1ccccc1 [SPTH, (E)-2-(2-hydroxybenzylidene)-N-phenylhydrazine-1-carbothioamide]
cytoprotection against paraquat-induced cell death (ARPE-19 cells [3]): ~ 40%
calcein fluorescence upon addition of chelator [6]: failed to fully restore calcein emission

solubility [7]: ≤ 50 µM
SMILES: COc1ccc(/C=N/NC(=O)c2ccncc2)c(O)c1 [(m-OMe)SIH]

solubility [7]: ≥ 300 µM
SMILES: COc1ccc(/C=N/NC(=O)c2cccnc2)c(B2OC(C)(C)C(C)(C)O2)c1 [(m-OMe)BSNH, (E)-N’-(4-methoxy-2-(4,4,5,5-tetramethyl-1,3,2-dioxaborolan-2-yl)benzylidene)nicotinohydrazide]

solubility [7]: ≥ 300 µM
SMILES: COc1ccc(/C=N/NC(=O)c2cccnc2)c(O)c1 [(m-OMe)SNH, (E)-N’-(2-hydroxy-4-methoxybenzylidene)nicotinohydrazide]
calcein fluorescence upon addition of chelator [6]: more than 90%

SMILES: O=C(N/N=C/c1ccccc1O)c1ccncc1 [SIH, (E)-N’-(2-hydroxybenzylidene)isonicotinohydrazide]
cytoprotection against paraquat-induced cell death (ARPE-19 cells [3]): ~ 40%
stability in buffer ([4]; buffer at pH 7.4): remains intact
stability in cell culture media and plasma ([4]; cell culture media and plasma): degrades within hours

SMILES: COc1ccc(O)c(/C=N/NC(=O)c2ccncc2)c1 [(p-OMe)SIH, (E)-N’-(2-hydroxy-5-methoxybenzylidene)isonicotinohydrazide]
cytoprotection against paraquat-induced cell death (ARPE-19 cells [3]): ~ 40%
calcein fluorescence upon addition of chelator [6]: more than 90%

SMILES: CC1(C)OB(c2cc3c(cc2/C=N/NC(=O)c2ccncc2)OCO3)OC1(C)C [(MD)BSIH, (E)-N’-((6-(4,4,5,5-tetramethyl-1,3,2-dioxaborolan-2-yl)benzo[d][1,3]dioxol-5-yl)methylene)isonicotinohydrazide]
hydrolysis fragments in the equilibrated solution ([8]; 200 μM in D2O, 2% DMSO-d6): 20%
concentration effective for cytoprotection (ARPE-19 cells [9]; [13]): 25 µM
cytoprotection against paraquat damage (ARPE-19 cells [3]): dose-dependent recovery of cell viability
cytotoxicity [5]: non-toxic
increase in chelator released compared to BSIH ([6]; after H2O2 activation): 50%
hydrolysis equilibrium constant K, fold lower than parent BSIH [10]: ~ 2 fold
hydrolysis equilibrium constant K [10]: (8.0 ± 0.6) × 10^−6 M
fold improved hydrolytic stability compared to BSIH [10]: 1.9 fold

SMILES: C/C(=N\NC(=O)c1ccncc1)c1ccccc1OCc1ccc(B2OC(C)(C)C(C)(C)O2)cc1 [BHAPI]
TC50 (H9c2 cardiomyoblasts): 37.1 ± 7.7 µM

SMILES: C/C(=N\NC(=O)c1ccncc1)c1ccccc1O [HAPI, (E)-N’-(1-(2-hydroxyphenyl)ethylidene)isonicotinohydrazide, reference compound]
cytoprotection against paraquat-induced cell death (ARPE-19 cells [3]): ~ 40%

INH at equilibrium ([8]; 500 μM in D2O, 5% DMSO-d6, 1 h equilibration): 15%
hydrolysis equilibrium constant K [10]: (1.1 ± 0.1) × 10^−5 M
fold improved hydrolytic stability compared to BSIH [10]: 1.3 fold
SMILES: COc1ccc(B2OC(C)(C)C(C)(C)O2)c(/C=N/NC(=O)c2ccncc2)c1 [(p-OMe)BSIH, (E)-N’-(5-methoxy-2-(4,4,5,5-tetramethyl-1,3,2-dioxaborolan-2-yl)benzylidene)isonicotinohydrazide]
concentration effective for cytoprotection (ARPE-19 cells [9]; [13]): 25 µM
increase in H2O2-dependent conversion rate relative to the m-Cl compound [11]: ~5 fold

SMILES: O=C(O)CN(CC(=O)O)Cc1cc2c(cc1O)Oc1cc(O)c(CN(CC(=O)O)CC(=O)O)cc1C21OC(=O)c2ccccc21 [Calcein]
pFe [12]: 20.3

SMILES: CNC(=S)N/N=C/c1ccccc1B1OC(C)(C)C(C)(C)O1 [BSMTH, (E)-N-methyl-2-(2-(4,4,5,5-tetramethyl-1,3,2-dioxaborolan-2-yl)benzylidene)hydrazine-1-carbothioamide]
cytoprotection from peroxide damage (ARPE-19 cells [9]; [13]): lack of cytoprotection; also recorded: ineffective
cytoprotection against paraquat damage (ARPE-19 cells [3]): lack of cytoprotection

UV-Vis spectrum over time in PBS buffer ([10]; PBS buffer, Figure S3): remains unchanged over time
SMILES: COc1ccc(/C=N/NC(=O)c2ccncc2)cc1B1OC(C)(C)C(C)(C)O1 [(m-OMe)BIIH, (E)-N’-(4-methoxy-3-(4,4,5,5-tetramethyl-1,3,2-dioxaborolan-2-yl)benzylidene)isonicotinohydrazide]
hydrolysis products by 1H NMR upon dilution in D2O ([8]; 500 μM in D2O, 5% DMSO-d6): no additional peaks corresponding to potential hydrolysis products were observed
cytoprotection from peroxide damage (ARPE-19 cells [9]; [13]): lack of cytoprotection

SMILES: CC1(C)OB(c2ccccc2/C=N/NC(=S)Nc2ccccc2)OC1(C)C [BSPTH, (E)-N-phenyl-2-(2-(4,4,5,5-tetramethyl-1,3,2-dioxaborolan-2-yl)benzylidene)hydrazine-1-carbothioamide]
cytoprotection from peroxide damage (ARPE-19 cells [9]; [13]): modest cellular protection
cytoprotection against paraquat damage (ARPE-19 cells [3]): lack of cytoprotection

SMILES: CNC(=S)N/N=C/c1ccccc1O [SMTH, (E)-2-(2-hydroxybenzylidene)-N-methylhydrazine-1-carbothioamide]
cytoprotection from peroxide damage (ARPE-19 cells [9]; chelators, H2O2-stressed cells, Figure S4): no protective effect
cytoprotection against paraquat-induced cell death (ARPE-19 cells [3]): failed to protect cells
calcein fluorescence upon addition of chelator [6]: no effect on the quenched signal
